Experimental data from ChEMBL document CHEMBL4028879, “Structure-Activity Relationship Studies of Pyrimido[5,4-b]indoles as Selective Toll-Like Receptor 4 Ligands” (J Med Chem, 2017).
pEC50: −log10 of the molar value. Calls of active or inactive are those of the source. The rule behind the calls is not given here.

Biological target: T1, Toll-like receptor 4 (Homo sapiens, UniProt O00206)
Assay: Agonist activity at human TLR4 expressed in HEK293 blue cells assessed as induction of NF-kappaB activation-mediated SEAP production after 20 to 24 hrs by colorimetric assay
Format: cell-based
Settings: not given
Method in brief: (§1)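 HEK-Blue cells expressing human or mouse TLR4, 2.5 × 10⁴/well in DMEM with 10% FBS, pyruvate, glutamine and antibiotics. Graded doses from 20 mM DMSO stocks, final DMSO 0.05%. Supernatants harvested after 20–24 h; SEAP read by colorimetric substrate at 630 nm. EC50 taken as the concentration giving 50% of maximal activation. LPS 100 ng/mL served as positive control.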

T1 sequence (O00206 whole entry): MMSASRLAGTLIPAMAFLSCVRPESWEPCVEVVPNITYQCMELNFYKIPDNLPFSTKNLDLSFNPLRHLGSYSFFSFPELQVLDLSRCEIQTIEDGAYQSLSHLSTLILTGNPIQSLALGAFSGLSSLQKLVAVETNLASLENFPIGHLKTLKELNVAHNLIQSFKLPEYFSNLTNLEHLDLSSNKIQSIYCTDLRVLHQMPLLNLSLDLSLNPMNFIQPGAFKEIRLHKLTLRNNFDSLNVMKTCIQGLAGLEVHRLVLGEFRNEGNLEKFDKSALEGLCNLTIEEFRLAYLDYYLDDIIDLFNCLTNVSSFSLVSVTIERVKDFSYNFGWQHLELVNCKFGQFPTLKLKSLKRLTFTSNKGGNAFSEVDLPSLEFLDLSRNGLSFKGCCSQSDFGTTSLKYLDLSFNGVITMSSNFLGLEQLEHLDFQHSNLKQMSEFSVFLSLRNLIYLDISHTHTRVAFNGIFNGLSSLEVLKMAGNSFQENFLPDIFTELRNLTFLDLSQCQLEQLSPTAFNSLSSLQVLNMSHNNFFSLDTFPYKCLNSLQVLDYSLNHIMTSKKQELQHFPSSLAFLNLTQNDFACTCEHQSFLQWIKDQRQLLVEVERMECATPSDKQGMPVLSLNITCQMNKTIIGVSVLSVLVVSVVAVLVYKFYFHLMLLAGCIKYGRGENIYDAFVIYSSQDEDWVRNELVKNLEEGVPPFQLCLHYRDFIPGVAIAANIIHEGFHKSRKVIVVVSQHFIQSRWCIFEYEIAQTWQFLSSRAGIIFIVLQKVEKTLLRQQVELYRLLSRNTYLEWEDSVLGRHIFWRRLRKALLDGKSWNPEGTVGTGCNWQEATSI

pEC50	Structure (SMILES)
< 5.00	Cn1c2c(c3nc(SCC(=O)NC4CCCCC4)n(-c4ccccc4)c(=O)c31)CCCCC2
6.04	Cn1c2ccc(-c3ccc4ccccc4c3)cc2c2nc(SCC(=O)NC3CCCCC3)n(-c3ccccc3)c(=O)c21
5.08	Cn1c2ccccc2c2nc(SCC(=O)NC3CCCCC3)n(-c3ccccc3)c(=O)c21
6.37	Cn1c2ccc(-c3ccccc3)cc2c2nc(SCC(=O)NC3CCCCC3)n(-c3ccccc3)c(=O)c21

Biological target: T2, Toll-like receptor 4 (Mus musculus, UniProt Q9QUK6)
T2 sequence (Q9QUK6 whole entry): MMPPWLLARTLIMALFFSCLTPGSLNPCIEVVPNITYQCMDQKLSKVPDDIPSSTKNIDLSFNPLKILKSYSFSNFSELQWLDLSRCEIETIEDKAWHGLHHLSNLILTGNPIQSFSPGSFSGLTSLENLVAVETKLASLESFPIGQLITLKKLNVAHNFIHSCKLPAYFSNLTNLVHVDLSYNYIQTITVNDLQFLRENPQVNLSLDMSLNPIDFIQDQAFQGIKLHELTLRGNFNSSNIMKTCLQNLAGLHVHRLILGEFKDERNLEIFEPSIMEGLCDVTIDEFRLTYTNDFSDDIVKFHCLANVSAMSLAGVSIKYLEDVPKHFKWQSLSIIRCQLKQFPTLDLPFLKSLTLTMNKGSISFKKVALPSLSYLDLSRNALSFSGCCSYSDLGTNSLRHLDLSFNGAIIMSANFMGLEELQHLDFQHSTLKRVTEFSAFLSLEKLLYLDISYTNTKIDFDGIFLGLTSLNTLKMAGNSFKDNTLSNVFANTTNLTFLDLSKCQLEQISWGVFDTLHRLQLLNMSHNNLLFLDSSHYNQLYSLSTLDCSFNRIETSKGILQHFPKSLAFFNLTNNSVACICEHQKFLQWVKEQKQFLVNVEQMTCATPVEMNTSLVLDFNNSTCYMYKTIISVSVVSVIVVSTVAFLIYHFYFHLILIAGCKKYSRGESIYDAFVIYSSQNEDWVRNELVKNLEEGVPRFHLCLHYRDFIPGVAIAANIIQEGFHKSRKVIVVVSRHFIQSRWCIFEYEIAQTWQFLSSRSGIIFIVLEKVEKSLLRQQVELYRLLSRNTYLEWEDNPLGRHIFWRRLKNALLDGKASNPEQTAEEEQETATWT
Assay: Agonist activity at mouse TLR4 expressed in HEK293 blue cells assessed as induction of NF-kappaB activation-mediated SEAP production after 20 to 24 hrs by colorimetric assay
Format: cell-based
Settings: not given
Method in brief: as §1

pEC50	Structure (SMILES)
5.06	Cn1c2c(c3nc(SCC(=O)NC4CCCCC4)n(-c4ccccc4)c(=O)c31)CCCCC2
5.70	Cn1c2ccc(-c3ccc4ccccc4c3)cc2c2nc(SCC(=O)NC3CCCCC3)n(-c3ccccc3)c(=O)c21
5.50	Cn1c2ccccc2c2nc(SCC(=O)NC3CCCCC3)n(-c3ccccc3)c(=O)c21
6.09	Cn1c2ccc(-c3ccccc3)cc2c2nc(SCC(=O)NC3CCCCC3)n(-c3ccccc3)c(=O)c21

Biological target: T1, Toll-like receptor 4
Assay: Agonist activity at human TLR4 expressed in HEK293 blue cells assessed as induction of NF-kappaB activation-mediated SEAP production by measuring AUC after 20 to 24 hrs by colorimetric assay relative to N-cyclohexyl-2-(5-methyl-4-oxo-3-phenyl-4,5-dihydro-3H-pyrimido[5,4-b]indol-2-ylthio)acetamide
Format: cell-based
Settings: not given

Activity [%]	Structure (SMILES)
46	Cn1c2c(c3nc(SCC(=O)NC4CCCCC4)n(-c4ccccc4)c(=O)c31)CCCCC2
1300	Cn1c2ccc(-c3ccc4ccccc4c3)cc2c2nc(SCC(=O)NC3CCCCC3)n(-c3ccccc3)c(=O)c21
1560	Cn1c2ccc(-c3ccccc3)cc2c2nc(SCC(=O)NC3CCCCC3)n(-c3ccccc3)c(=O)c21

Biological target: T3, Toll-like receptor 4 (Mus musculus) (UniProt Q9QUK6)
T3 sequence (whole entry): T2 sequence (Q9QUK6 whole entry)
Assay: Agonist activity at mouse TLR4 expressed in HEK293 blue cells assessed as induction of NF-kappaB activation-mediated SEAP production by measuring AUC after 20 to 24 hrs by colorimetric assay relative to N-cyclohexyl-2-(5-methyl-4-oxo-3-phenyl-4,5-dihydro-3H-pyrimido[5,4-b]indol-2-ylthio)acetamide
Format: cell-based
Settings: not given

Activity [%]	Structure (SMILES)
44	Cn1c2c(c3nc(SCC(=O)NC4CCCCC4)n(-c4ccccc4)c(=O)c31)CCCCC2
78	Cn1c2ccc(-c3ccc4ccccc4c3)cc2c2nc(SCC(=O)NC3CCCCC3)n(-c3ccccc3)c(=O)c21
223	Cn1c2ccc(-c3ccccc3)cc2c2nc(SCC(=O)NC3CCCCC3)n(-c3ccccc3)c(=O)c21

System: not listed separately
Assay: Cytotoxicity against C57BL/6 mouse primary BMDC assessed as cell viability at 5 uM after 18 hrs by MTT assay relative to control
Format: cell-based
Settings: primary BMDC (bone marrow-derived dendritic cells), read-out: Activity

Structure (SMILES)	viability at 18 h, 5 µM [%]
Cn1c2c(c3nc(SCC(=O)NC4CCCCC4)n(-c4ccccc4)c(=O)c31)CCCCC2	95
Cn1c2ccc(-c3ccc4ccccc4c3)cc2c2nc(SCC(=O)NC3CCCCC3)n(-c3ccccc3)c(=O)c21	84
Cn1c2ccccc2c2nc(SCC(=O)NC3CCCCC3)n(-c3ccccc3)c(=O)c21	97 to 106
Cn1c2ccc(-c3ccccc3)cc2c2nc(SCC(=O)NC3CCCCC3)n(-c3ccccc3)c(=O)c21	93

Biological target: T3, Toll-like receptor 4 (Mus musculus)
Assay: Agonist activity at TLR4 in C57BL/6 mouse primary BMDC assessed as induction of IL-6 release at 5 uM after 18 hrs by ELISA relative to N-cyclohexyl-2-(5-methyl-4-oxo-3-phenyl-4,5-dihydro-3H-pyrimido[5,4-b]indol-2-ylthio)acetamide
Settings: not given

Activity [%]	Structure (SMILES)
93	Cn1c2c(c3nc(SCC(=O)NC4CCCCC4)n(-c4ccccc4)c(=O)c31)CCCCC2
137	Cn1c2ccc(-c3ccc4ccccc4c3)cc2c2nc(SCC(=O)NC3CCCCC3)n(-c3ccccc3)c(=O)c21
123	Cn1c2ccc(-c3ccccc3)cc2c2nc(SCC(=O)NC3CCCCC3)n(-c3ccccc3)c(=O)c21

Biological target: T1, Toll-like receptor 4
Assay: Agonist activity at TLR4 in human PBMC assessed as induction of IL-8 release at 0.1 to 10 uM after 18 hrs by ELISA
Settings: not given
Method in brief: (§2)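 PBMC isolated from blood-bank buffy coats, 1 × 10⁶/mL, stimulated with graded compound doses for 18 h at 37°C, 5% CO₂. IL-6 and IL-8 in supernatants measured by ELISA. Data are mean ± SEM, representative of three independent experiments. Two-way ANOVA with Dunnett's post hoc test.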

Activity	Structure (SMILES)
Active	Cn1c2ccc(-c3ccc4ccccc4c3)cc2c2nc(SCC(=O)NC3CCCCC3)n(-c3ccccc3)c(=O)c21
Active	Cn1c2ccccc2c2nc(SCC(=O)NC3CCCCC3)n(-c3ccccc3)c(=O)c21
Active	Cn1c2ccc(-c3ccccc3)cc2c2nc(SCC(=O)NC3CCCCC3)n(-c3ccccc3)c(=O)c21

Biological target: T1, Toll-like receptor 4
Assay: Agonist activity at TLR4 in human PBMC assessed as induction of IL-6 release at 0.1 to 10 uM after 18 hrs by ELISA
Settings: not given
Method in brief: as §2

Activity	Structure (SMILES)
Active	Cn1c2ccc(-c3ccc4ccccc4c3)cc2c2nc(SCC(=O)NC3CCCCC3)n(-c3ccccc3)c(=O)c21
Active	Cn1c2ccccc2c2nc(SCC(=O)NC3CCCCC3)n(-c3ccccc3)c(=O)c21
Active	Cn1c2ccc(-c3ccccc3)cc2c2nc(SCC(=O)NC3CCCCC3)n(-c3ccccc3)c(=O)c21

System: HepG2
Assay: Cytotoxicity against human HepG2 cells assessed as reduction in cell viability at 5 uM after 18 hrs by MTT assay
Format: cell-based
Settings: hepg2, 18 h
Method in brief: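 HepG2 cells, 1 × 10⁴/well, exposed overnight (18 h) to 5 μM compound. MTT 0.5 mg/mL then added for six or more hours, followed by lysis and absorbance reading. Mean ± SEM of representative data from three independent experiments.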

Structure (SMILES)	Activity
Cn1c2c(c3nc(SCC(=O)NC4CCCCC4)n(-c4ccccc4)c(=O)c31)CCCCC2	Non-Toxic
Cn1c2ccc(-c3ccc4ccccc4c3)cc2c2nc(SCC(=O)NC3CCCCC3)n(-c3ccccc3)c(=O)c21	Non-Toxic
Cn1c2ccccc2c2nc(SCC(=O)NC3CCCCC3)n(-c3ccccc3)c(=O)c21	Non-Toxic
Cn1c2ccc(-c3ccccc3)cc2c2nc(SCC(=O)NC3CCCCC3)n(-c3ccccc3)c(=O)c21	Non-Toxic

Biological target: T3, Toll-like receptor 4 (Mus musculus)
Assay: Agonist activity at TLR4 in C57BL/6 mouse primary BMDC assessed as induction of CCL5 release at 0.1 to 10 uM after 18 hrs by ELISA
Settings: not given
Method in brief: (§3)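 BMDC from C57BL/6 mice, 1 × 10⁵ cells/well in RPMI 1640 with 10% FBS and penicillin/streptomycin. Graded doses for 18 h at 37°C, 5% CO₂. IL-6 or CCL5 in supernatants measured by ELISA, detection limit 15 pg/mL. Positive control ultrapure LPS-EB 10 ng/mL. Significance by two-way ANOVA with Dunnett's post hoc test.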

Activity	Structure (SMILES)
Active	Cn1c2c(c3nc(SCC(=O)NC4CCCCC4)n(-c4ccccc4)c(=O)c31)CCCCC2
Active	Cn1c2ccc(-c3ccc4ccccc4c3)cc2c2nc(SCC(=O)NC3CCCCC3)n(-c3ccccc3)c(=O)c21
Active	Cn1c2ccccc2c2nc(SCC(=O)NC3CCCCC3)n(-c3ccccc3)c(=O)c21
Active	Cn1c2ccc(-c3ccccc3)cc2c2nc(SCC(=O)NC3CCCCC3)n(-c3ccccc3)c(=O)c21

System: Mus musculus
Assay: Immunostimulatory activity in wild type C57BL/6 mouse assessed as induction of IL-6 levels in serum at 20 nmol, iv measured at 3 hrs post dose by Luminex beads assay
Format: functional, organism-based
Settings: not given
Method in brief: (§4)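 Seven- to nine-week-old wild-type C57BL/6 mice (n = 6) injected iv with 20 nmol/animal in 0.1% DMSO in saline. Sera collected 3 h after injection; IL-6, IP-10 and KC quantified by Luminex bead assay, detection limit 2.56 pg/mL. Kruskal–Wallis test with Dunn's post hoc test.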

Structure (SMILES)	Activity
Cn1c2c(c3nc(SCC(=O)NC4CCCCC4)n(-c4ccccc4)c(=O)c31)CCCCC2	Active
Cn1c2ccccc2c2nc(SCC(=O)NC3CCCCC3)n(-c3ccccc3)c(=O)c21	Active
Cn1c2ccc(-c3ccccc3)cc2c2nc(SCC(=O)NC3CCCCC3)n(-c3ccccc3)c(=O)c21	Active

System: Mus musculus
Assay: Immunostimulatory activity in wild type C57BL/6 mouse assessed as induction of keratinocyte chemo-attractant levels in serum at 20 nmol, iv measured at 3 hrs post dose by Luminex beads assay
Format: functional, organism-based
Settings: not given
Method in brief: as §4

Structure (SMILES)	Activity
Cn1c2c(c3nc(SCC(=O)NC4CCCCC4)n(-c4ccccc4)c(=O)c31)CCCCC2	Active
Cn1c2ccccc2c2nc(SCC(=O)NC3CCCCC3)n(-c3ccccc3)c(=O)c21	Active
Cn1c2ccc(-c3ccccc3)cc2c2nc(SCC(=O)NC3CCCCC3)n(-c3ccccc3)c(=O)c21	Active

System: Mus musculus
Assay: Immunostimulatory activity in wild type C57BL/6 mouse assessed as induction of IP-10 levels in serum at 20 nmol, iv measured at 3 hrs post dose by Luminex beads assay
Format: functional, organism-based
Settings: not given
Method in brief: as §4

Structure (SMILES)	Activity
Cn1c2c(c3nc(SCC(=O)NC4CCCCC4)n(-c4ccccc4)c(=O)c31)CCCCC2	Active
Cn1c2ccccc2c2nc(SCC(=O)NC3CCCCC3)n(-c3ccccc3)c(=O)c21	Active
Cn1c2ccc(-c3ccccc3)cc2c2nc(SCC(=O)NC3CCCCC3)n(-c3ccccc3)c(=O)c21	Active

Biological target: T3, Toll-like receptor 4 (Mus musculus)
Assay: Agonist activity at TLR4 in C57BL/6 mouse BMDC assessed as induction of IL-6 release at 0.1 to 10 uM after 18 hrs by ELISA
Settings: not given
Method in brief: as §3

Activity	Structure (SMILES)
Active	Cn1c2c(c3nc(SCC(=O)NC4CCCCC4)n(-c4ccccc4)c(=O)c31)CCCCC2
Active	Cn1c2ccc(-c3ccc4ccccc4c3)cc2c2nc(SCC(=O)NC3CCCCC3)n(-c3ccccc3)c(=O)c21
Active	Cn1c2ccccc2c2nc(SCC(=O)NC3CCCCC3)n(-c3ccccc3)c(=O)c21
Active	Cn1c2ccc(-c3ccccc3)cc2c2nc(SCC(=O)NC3CCCCC3)n(-c3ccccc3)c(=O)c21
